Key:
[1] = test system: U87MG cells with transferrin receptors blocked by excess T7-PEG4-N3; assay: T7 competition assay: transferrin receptor blocking studies; type: cell-based; conditions: Homo sapiens, U-87 MG, read-out: IC50 at 72 h in TfR-blocked U87MG cells
Method in brief: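 U87MG cells were seeded at 1 × 10^4/well and grown 24 h. Medium was replaced with medium containing a 10-fold molar excess of azido-PEG4-T7 peptide relative to conjugate for 1 h. Cells were then exposed to 5–160 nM test compound. Controls were medium, 0.05% DMSO and peptide alone. XTT read-out at 72 h, A450 relative to controls, n = 4. IC50 from concentration–response curve fit.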

[2] = cited from earlier work
U87MG cells = assay: XTT cytotoxicity assay; type: cell-based, Human; conditions: for cytotoxicity on U87MG cells at 24 h: XTT assay, 24 h exposure, 5-160 nM, n = 4
Method in brief: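 U87MG cells were kept in EMEM with 10% FBS and 1% penicillin–streptomycin at 37 °C, 5% CO2. Cells were seeded at 1 × 10^4/well and treated after 24 h with 5–160 nM test compound at 37 °C. At 24 and 72 h, XTT with electron coupling reagent was added for 3 h, then A450 was read. Values were normalized to untreated cells. Controls were 0.05% DMSO and medium. Mean ± SD, n = 4. IC50 from concentration–response curve fit.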

[3] = Control incubation in enzyme-free reaction buffer pH 6.0; type: physicochemical; conditions: enzyme free buffer pH 6.0, 37 °C, 24 h, 183 μM conjugate, RP-HPLC, n = 3
Method in brief: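 Enzyme-free control run alongside the cathepsin B cleavage assay. Reaction buffer was 150 mM sodium acetate, 12 mM EDTA and 24 mM DTT, pH 6.0. Conjugate was added from a DMSO stock to 183 μM final and incubated at 37 °C. Aliquots were taken over 0–24 h for RP-HPLC. Peak areas at the retention times of pure drug and conjugate tracked conjugate loss and free drug appearance.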

[4] = Stability in phosphate buffer saline pH 7.4; type: physicochemical; conditions: PBS pH 7.4 with 2% DMSO, 196 μM conjugate, 37 °C, 0-24 h, HPLC, n = 3
Method in brief: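 Conjugate in PBS pH 7.4 with 2% DMSO, 196 μM final, held at 37 °C. Aliquots were withdrawn at time points over 0–24 h and analysed by HPLC. Results were plotted as areas of intact conjugate and of released free drug over time (n = 3).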

TfR = conditions: cited from earlier work

Molecule	IC50 [1]	potency compared to irinotecan [2]	IC50 (U87MG cells; Homo sapiens, U-87 MG, 72 h, read-out: IC50 on U87MG cells at 72 h)	cytotoxicity on U87MG cells at 24 h (U87MG cells)	release of free SN-38 in enzyme free buffer [3]	stability in phosphate-buffered saline [4]	binding affinity for TfR relative to Tf (TfR)
CCc1c2c(nc3ccc(O)cc13)-c1cc3c(c(=O)n1C2)COC(=O)[C@]3(O)CC [SN-38, 7-Ethyl-10-hydroxycamptothecin]	27.6 nM	100–1000 times	26.4 nM	did not exert pronounced cytotoxicity			
CCc1c2c(nc3ccc(OCc4ccc(NC(=O)[C@H](C)NC(=O)[C@@H](NC(=O)CCCCCNC(=O)COCCOCCOCCNC(=O)CCCCC(=O)N5Cc6ccccc6-c6c(nnn6CCOCCOCCOCCOCCC(=O)N[C@@H](Cc6c[nH]cn6)C(=O)N[C@@H](C)C(=O)N[C@H](C(=O)N[C@@H](Cc6ccc(O)cc6)C(=O)N6CCC[C@H]6C(=O)N[C@@H](CCCNC(=N)N)C(=O)N[C@@H](Cc6c[nH]cn6)C(=O)O)[C@@H](C)CC)-c6ccccc65)C(C)C)cc4)cc13)-c1cc3c(c(=O)n1C2)COC(=O)[C@]3(O)CC [Compound T7-SN-38]				did not exert pronounced cytotoxicity	No free SN-38 was observed	very minimal decomposition or cleavage	
His-Ala-Ile-Tyr-Pro-Arg-His [T7 peptide]							comparable to that of Tf
